Source: ChEMBL document CHEMBL2146365, “Design and synthesis of EGFR dimerization inhibitors and evaluation of their potential in the treatment of psoriasis” (Bioorg Med Chem, 2012)
pIC50: −log10 of the molar value.

Assays:
[1] = target: Epidermal growth factor receptor (Homo sapiens) (UniProt P00533); assay: Inhibition of EGFR-mediated ERK1 phosphorylation in HPV-16 transformed human CCD-1106 cells at 111.8 uM after 30 mins by densitometric analysis; format: cell-based
How it was run: (§1)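 CCD-1106 cells were treated with compound for 30 min at 37 °C, then stimulated with EGF. Lysates were separated by SDS-PAGE, blotted to nitrocellulose and blocked in 3% BSA/NaTT. Blots were probed with p-ERK (E-4) or p-p38 (D-8) antibodies, detected by ECL and quantified by densitometry.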

[2] = target: Epidermal growth factor receptor (Homo sapiens) (UniProt P00533); assay: Inhibition of EGFR-mediated ERK2 phosphorylation in HPV-16 transformed human CCD-1106 cells at 111.8 uM after 30 mins by densitometric analysis; format: cell-based; how it was run: as §1
[3] = Antioxidant activity in bovine brain assessed as inhibition of iron-ascorbate-induced lipid peroxidation by thiobarbituric acid test; format: functional, tissue-based, Bos taurus
How it was run: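 Hit compounds were tested for inhibition of lipid peroxidation by the thiobarbituric acid (TBA) assay. Propyl gallate served as the standardizing positive control, tested at 100 µM.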

[4] = target: Epidermal growth factor receptor (Homo sapiens) (UniProt P00533); assay: Inhibition of phosphorylated EGFR dimerization in HPV-16 transformed human CCD-1106 cells at 118.1 uM after 30 mins by densitometric analysis; format: cell-based
How it was run: (§2)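 CCD-1106 cells were exposed to compounds for 30 min at 37 °C, then stimulated with EGF 50 ng/mL for 10 min. They were cross-linked with 2 mM BS3 for 30 min at room temperature and quenched with Tris (pH 7.5). Lysates were run on SDS-PAGE and immunoblotted for phospho-EGFR (Tyr1173) and total EGFR. The ~340 kDa dimer band was quantified by densitometry against the no-inhibitor control.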

[5] = target: Epidermal growth factor receptor (Homo sapiens) (UniProt P00533); assay: Inhibition of EGFR-mediated p38 phosphorylation in HPV-16 transformed human CCD-1106 cells at 111.8 uM after 30 mins by densitometric analysis; format: cell-based; how it was run: as §1
[6] = Growth inhibition of HPV-16 transformed human CCD-1106 cells after 72 hrs by MTT assay; format: functional; settings: CCD-1106, 72 h
How it was run: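 Cells were seeded at 10,000 cells/well in keratinocyte serum-free medium with L-glutamine, bovine pituitary extract and EGF, at 37 °C under 5% CO2, and attached overnight. Eight drug concentrations were run with six in-plate replicates, DMSO <1%, for 72 h. MTT (0.5 mg/ml) was added for 2 h, formazan was dissolved in 90% isopropanol/10% DMSO and A590 was read. Growth is expressed relative to the untreated control.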

[7] = target: Epidermal growth factor receptor (Homo sapiens) (UniProt P00533); assay: Inhibition of phosphorylated EGFR dimerization in HPV-16 transformed human CCD-1106 cells at 134.5 uM after 30 mins by densitometric analysis; format: cell-based; how it was run: as §2
[8] = target: Epidermal growth factor receptor (Homo sapiens) (UniProt P00533); assay: Inhibition of EGFR-mediated ERK1 phosphorylation in HPV-16 transformed human CCD-1106 cells at 161.1 uM after 30 mins by densitometric analysis; format: cell-based; how it was run: as §1
[9] = target: Epidermal growth factor receptor (Homo sapiens) (UniProt P00533); assay: Inhibition of EGFR-mediated ERK1 phosphorylation in HPV-16 transformed human CCD-1106 cells at 153 uM after 30 mins by densitometric analysis; format: cell-based; how it was run: as §1
[10] = target: Epidermal growth factor receptor (Homo sapiens) (UniProt P00533); assay: Inhibition of phosphorylated EGFR dimerization in HPV-16 transformed human CCD-1106 cells at 155.4 uM after 30 mins by densitometric analysis; format: cell-based; how it was run: as §2
[11] = target: Epidermal growth factor receptor (Homo sapiens) (UniProt P00533); assay: Inhibition of EGFR-mediated ERK2 phosphorylation in HPV-16 transformed human CCD-1106 cells at 153 uM after 30 mins by densitometric analysis; format: cell-based; how it was run: as §1

Chain of Epidermal growth factor receptor (Homo sapiens) (P00533 whole entry): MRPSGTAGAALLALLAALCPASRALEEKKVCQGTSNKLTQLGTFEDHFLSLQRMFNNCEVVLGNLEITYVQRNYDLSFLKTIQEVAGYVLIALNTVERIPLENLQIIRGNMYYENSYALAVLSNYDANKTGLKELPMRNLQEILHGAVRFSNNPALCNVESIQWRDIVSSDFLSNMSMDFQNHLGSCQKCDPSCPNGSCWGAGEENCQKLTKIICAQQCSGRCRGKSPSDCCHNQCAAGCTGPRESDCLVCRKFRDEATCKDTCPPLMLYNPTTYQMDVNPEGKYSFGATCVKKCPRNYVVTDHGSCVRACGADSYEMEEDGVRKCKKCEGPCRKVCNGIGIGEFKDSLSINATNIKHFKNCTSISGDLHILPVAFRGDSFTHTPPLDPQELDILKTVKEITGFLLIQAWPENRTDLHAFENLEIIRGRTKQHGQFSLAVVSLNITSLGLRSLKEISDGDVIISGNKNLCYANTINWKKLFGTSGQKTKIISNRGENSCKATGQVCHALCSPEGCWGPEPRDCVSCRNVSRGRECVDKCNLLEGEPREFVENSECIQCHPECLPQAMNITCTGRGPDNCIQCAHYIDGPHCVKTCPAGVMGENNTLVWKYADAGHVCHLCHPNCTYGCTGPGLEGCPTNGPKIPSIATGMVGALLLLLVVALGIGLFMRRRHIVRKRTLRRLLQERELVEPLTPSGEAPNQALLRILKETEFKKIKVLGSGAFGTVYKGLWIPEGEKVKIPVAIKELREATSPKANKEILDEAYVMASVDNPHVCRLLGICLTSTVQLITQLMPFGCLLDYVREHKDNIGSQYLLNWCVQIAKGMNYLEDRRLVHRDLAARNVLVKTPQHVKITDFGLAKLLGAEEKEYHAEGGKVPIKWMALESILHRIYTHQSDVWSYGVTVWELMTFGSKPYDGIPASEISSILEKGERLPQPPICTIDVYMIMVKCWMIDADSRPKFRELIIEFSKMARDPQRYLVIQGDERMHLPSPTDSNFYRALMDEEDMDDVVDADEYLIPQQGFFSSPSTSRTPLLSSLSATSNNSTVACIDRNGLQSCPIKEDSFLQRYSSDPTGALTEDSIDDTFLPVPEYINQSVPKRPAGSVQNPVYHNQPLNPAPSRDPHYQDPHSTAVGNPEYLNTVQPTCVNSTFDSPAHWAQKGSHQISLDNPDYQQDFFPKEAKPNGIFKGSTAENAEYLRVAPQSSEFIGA

| Structure (SMILES) | pIC50 [3] | GI50 ([6]; read-out: GI50) [µM] | GI50 ([6]; read-out: pGI50 (converted)) [µM] | further results |
| --- | --- | --- | --- | --- |
| Cc1ccc(OCC(=O)N/N=C/c2c(OC(=O)c3ccccc3)ccc3ccccc23)cc1 | 2.90 | 9.33 | – | inhibition [1]: 26%; inhibition [2]: 19%; inhibition [4]: 42%; inhibition [5]: 12% |
| CCOc1cc(/C=N\Nc2nc3c(c(=O)n(C)c(=O)n3C)n2Cc2ccccc2C(=O)O)cc(OCC)c1OCC | – | 117 | 117 | – |
| CCOC(=O)C1=C(C)NC(C)=C(C(=O)OCC)C1c1ccc(-c2ccc(Br)cc2)o1 | 3.40 | 4.09 | – | inhibition [7]: 47%; inhibition [8]: 12% |
| CCOc1cc(/C=N\Nc2nc3c(c(=O)n(C)c(=O)n3C)n2Cc2ccccc2OC)cc(OCC)c1OCC | – | 5.16 | 5.13 | – |
| CCOc1cc(/C=N\Nc2nc3c(c(=O)n(C)c(=O)n3C)n2Cc2ccc(C)cc2)cc(OCC)c1OCC | – | 9.83 | 10 | – |
| CCOc1cc(/C=N\Nc2nc3c(c(=O)n(C)c(=O)n3C)n2Cc2ccc([N+](=O)[O-])cc2)ccc1O | – | 5.47 | 5.5 | – |
| CCOC(=O)c1ccccc1Cn1c(N/N=C\c2cc(OCC)c(OCC)c(OCC)c2)nc2c1c(=O)n(C)c(=O)n2C | – | 48.3 | 47.9 | – |
| CCOC(=O)c1ccccc1Cn1c(N/N=C\c2ccc(O)c(OCC)c2)nc2c1c(=O)n(C)c(=O)n2C | – | 106 | 107 | – |
| O=C(Nc1ccccc1C(=O)c1ccccc1)c1cc([N+](=O)[O-])cc([N+](=O)[O-])c1 | 1.33 | 123 | – | inhibition [9]: 28%; inhibition [10]: 52%; inhibition [11]: 20% |
